Data from ChEMBL document CHEMBL3525963, “Tissue distribution and elimination of [14C]apixaban in rats” (Drug Metab Dispos, 2011).

Legend:
Set-up in all cases: dose 5 mg/kg, dosed compound name [14C]-apixaban, route oral
Conditions in all cases: in vivo
Blood [1] = experiment: AUC (0 to t) in lactating Sprague-Dawley rat blood at 5 mg/kg, po administered as single dose; assay type: ADME, organism-based
Rattus norvegicus [2] = experiment: Biodistribution in pregnant Sprague-Dawley rat brown fat at 5 mg/kg, po administered as single dose measured after 4 hrs; assay type: ADME, organism-based, Brown adipose tissue
Pancreas [3] = experiment: Biodistribution in female Sprague-Dawley rat pancreas at 5 mg/kg, po administered as single dose measured after 72 hrs; assay type: ADME, organism-based
Summary of the method: (§1)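 Quantitative whole-body autoradiography was run after a single 5 mg/kg (100 μCi/kg) oral gavage to fasted female or pregnant SD rats, one rat per time point. Carcasses were frozen in hexane/dry ice, and 40 µm sagittal sections were dried at −20°C for at least 48 h. Sections were exposed to a phosphor plate alongside [14C]glucose standards (0.001–6.5 µCi/g). Results are µg eq/g, with LLOQ 0.037 µg eq/g.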

Pancreas [4] = experiment: Biodistribution in female Sprague-Dawley rat pancreas at 5 mg/kg, po administered as single dose measured after 24 hrs; assay type: ADME, organism-based; summary of the method: as §1
Rattus norvegicus [5] = experiment: Biodistribution in pregnant Sprague-Dawley rat placenta at 5 mg/kg, po administered as single dose measured after 24 hrs; assay type: ADME, organism-based
Adrenal gland [6] = experiment: Biodistribution in male Sprague-Dawley rat adrenal gland at 5 mg/kg, po administered as single dose measured after 1 hr; assay type: ADME, organism-based
Summary of the method: (§2)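 [¹⁴C]Apixaban given by oral gavage at 5 mg/kg (100 μCi/kg) in 0.5% Tween 80 in Labrafil (1.0 mg/mL dosing solution) to rats fasted overnight through 4 h post-dose. One rat per time point; carcass frozen in hexane/dry ice. Quantitative whole-body autoradiography used 40 µm sagittal sections and a phosphor imaging plate calibrated with [¹⁴C]glucose standards (0.001–6.5 μCi/g). Read-out in µg eq apixaban/g; LLOQ 0.037 μg eq/g.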

Rattus norvegicus [7] = experiment: Biodistribution in female Sprague-Dawley rat salivary gland at 5 mg/kg, po administered as single dose measured after 8 hrs; assay type: ADME, organism-based
Summary of the method: (§3)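 [14C]apixaban (20 μCi/mL in dosing solution) in 0.5% Tween 80 in Labrafil given by oral gavage to fasted female rats, 206-213 g, at 100 μCi/kg. One rat per time point was euthanized and snap-frozen. Sagittal 40 µm whole-body sections were read by QWBA phosphor imaging against [14C]glucose standards. Results are in µg eq apixaban/g, with LLOQ 0.037 μg eq/g.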

[8] = Drug level in lactating Sprague-Dawley rat milk at 5 mg/kg, po administered as single dose after 12 hrs; assay type: ADME, organism-based
Blood [9] = experiment: Cmax in female Sprague-Dawley rat blood at 5 mg/kg, po administered as single dose; assay type: ADME, organism-based
Summary of the method: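 Fasted male, female or pregnant SD rats received a single oral gavage of 5 mg/kg (100 μCi/kg) in 0.5% Tween 80/Labrafil. One rat was killed per time point, up to 168 h (48 h for pregnant). Blood was collected into K3EDTA. Blood radioactivity came from autoradiogram or LSC data, and Cmax was taken from the concentration-time profile.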

Rattus norvegicus [10] = experiment: Biodistribution in female Sprague-Dawley rat brown fat at 5 mg/kg, po administered as single dose measured after 4 hrs; assay type: ADME, organism-based, Brown adipose tissue; summary of the method: as §3
Liver = experiment: Biodistribution in male Sprague-Dawley rat liver at 5 mg/kg, po administered as single dose measured after 0.5 hrs; assay type: ADME, organism-based
Summary of the method: (§4)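 [14C]apixaban (1.0 mg/mL, 20 μCi/mL) in 0.5% Tween 80 in Labrafil, given by oral gavage at 100 μCi/kg to male rats (225-252 g) fasted overnight through 4 h post-dose. One rat per time point. Carcasses frozen in hexane/dry ice and cut into 40 µm sagittal sections. QWBA read on phosphor plates against [14C]glucose standards, reported as µg eq/g. LLOQ 0.037 µg eq/g.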

Thymus = experiment: Biodistribution in pregnant Sprague-Dawley rat thymus at 5 mg/kg, po administered as single dose measured after 48 hrs; assay type: ADME, organism-based
Summary of the method: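 Pregnant SD rats (270-319 g) were fasted overnight and given one oral gavage of 5 mg/kg (100 μCi/kg) in 0.5% Tween 80 in Labrafil. One rat was euthanized per time point (0.5, 1, 4, 8, 24, 48 h) and the carcass frozen. 40 µm sagittal sections were phosphor-imaged against [14C]glucose standards and results reported as µg eq/g; LLOQ 0.037 µg eq/g.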

Rattus norvegicus [11] = experiment: Biodistribution in female Sprague-Dawley rat pituitary gland at 5 mg/kg, po administered as single dose measured after 24 hrs; assay type: ADME, organism-based; summary of the method: as §1
Lung [12] = experiment: Biodistribution in male Sprague-Dawley rat lung at 5 mg/kg, po administered as single dose measured after 8 hrs; assay type: ADME, organism-based; summary of the method: as §4
Rattus norvegicus [13] = experiment: Biodistribution in fetal liver of pregnant Sprague-Dawley rat at 5 mg/kg, po administered as single dose measured after 8 hrs; assay type: ADME, organism-based
Summary of the method: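 Pregnant SD rats received a single oral gavage of [14C]apixaban at 5 mg/kg (100 μCi/kg; 1.0 mg/mL, 20 μCi/mL in 0.5% Tween 80/Labrafil) after fasting, one dam per time point. Frozen carcasses were cut into 40 µm sagittal sections and read by phosphor-imaging QWBA against [14C]glucose standards. Fetal tissue radioactivity is reported as µg eq/g, with LLOQ 0.037 µg eq/g.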

Muscle tissue [14] = experiment: Biodistribution in male Sprague-Dawley rat muscle at 5 mg/kg, po administered as single dose measured after 0.5 hrs; assay type: ADME, organism-based; summary of the method: as §4
Adrenal gland [15] = experiment: Biodistribution in female Sprague-Dawley rat adrenal gland at 5 mg/kg, po administered as single dose measured after 0.5 hrs; assay type: ADME, organism-based; summary of the method: as §2
Muscle tissue [16] = experiment: Biodistribution in pregnant Sprague-Dawley rat muscle at 5 mg/kg, po administered as single dose measured after 4 hrs; assay type: ADME, organism-based
Lung [17] = experiment: Biodistribution in male Sprague-Dawley rat lung at 5 mg/kg, po administered as single dose measured after 24 hrs; assay type: ADME, organism-based; summary of the method: as §4
Rattus norvegicus [18] = experiment: Biodistribution in pregnant Sprague-Dawley rat bone marrow at 5 mg/kg, po administered as single dose measured after 8 hrs; assay type: ADME, organism-based
Blood [19] = experiment: Biodistribution in female Sprague-Dawley rat blood at 5 mg/kg, po administered as single dose measured after 24 hrs; assay type: ADME, organism-based; summary of the method: as §1
Brain [20] = experiment: Biodistribution in female Sprague-Dawley rat brain at 5 mg/kg, po administered as single dose measured after 1 hr; assay type: ADME, organism-based
Summary of the method: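 [14C]Apixaban (1.0 mg/mL, 20 μCi/mL in 0.5% Tween 80 in Labrafil) given as a single oral gavage of 5 mg/kg (100 μCi/kg) to fasted female SD rats, one rat per time point. Carcasses were frozen in hexane/dry ice and cut into 40 µm sagittal sections for QWBA against [14C]glucose standards. Brain radioactivity is reported as µg eq/g, with LLOQ 0.037 µg eq/g.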

Lung [21] = experiment: Biodistribution in female Sprague-Dawley rat lung at 5 mg/kg, po administered as single dose measured after 24 hrs; assay type: ADME, organism-based; summary of the method: as §1
Brain [22] = experiment: Biodistribution in male Sprague-Dawley rat brain at 5 mg/kg, po administered as single dose measured after 4 hrs; assay type: ADME, organism-based
Spleen [23] = experiment: Biodistribution in pregnant Sprague-Dawley rat spleen at 5 mg/kg, po administered as single dose measured after 4 hrs; assay type: ADME, organism-based
Spleen [24] = experiment: Biodistribution in female Sprague-Dawley rat spleen at 5 mg/kg, po administered as single dose measured after 24 hrs; assay type: ADME, organism-based; summary of the method: as §1

COc1ccc(-n2nc(C(N)=O)c3c2C(=O)N(c2ccc(N4CCCC[14C]4=O)cc2)CC3)cc1
AUCt (Blood [1]): 1940 ngequiv.hr/g | Radiolabel recovery (Rattus norvegicus [2]): 0.87 ugequiv/g | Radiolabel recovery (Pancreas [3]): Not sampled as not visualised in autoradiograph | Radiolabel recovery (Pancreas [4]): Not detected assumed BLQ | Radiolabel recovery (Rattus norvegicus [5]): < 0.037 ugequiv/g | Radiolabel recovery (Adrenal gland [6]): 1.2 ugequiv/g | Radiolabel recovery (Rattus norvegicus [7]): 0.13 ugequiv/g | Radiolabel recovery [8]: 3.61 µg/mL | Cmax (Blood [9]): 880 ngequiv/g | Radiolabel recovery (Rattus norvegicus [10]): 0.61 ugequiv/g | Radiolabel recovery (Liver): 0.81 ugequiv/g | Radiolabel recovery (Thymus): Not detected assumed BLQ | Radiolabel recovery (Rattus norvegicus [11]): Not detected assumed BLQ | Radiolabel recovery (Lung [12]): 0.14 ugequiv/g | Radiolabel recovery (Rattus norvegicus [13]): 0.06 ugequiv/g | Radiolabel recovery (Muscle tissue [14]): 0.2 ugequiv/g | Radiolabel recovery (Adrenal gland [15]): 0.56 ugequiv/g | Radiolabel recovery (Muscle tissue [16]): 0.5 ugequiv/g | Radiolabel recovery (Lung [17]): < 0.037 ugequiv/g | Radiolabel recovery (Rattus norvegicus [18]): 0.06 ugequiv/g | Radiolabel recovery (Blood [19]): Not detected assumed BLQ | Radiolabel recovery (Brain [20]): < 0.037 ugequiv/g | Radiolabel recovery (Lung [21]): Not sampled as not visualised in autoradiograph | Radiolabel recovery (Brain [22]): < 0.037 ugequiv/g | Radiolabel recovery (Spleen [23]): 0.47 ugequiv/g | Radiolabel recovery (Spleen [24]): Not detected assumed BLQ
